This sample holds only a part of the variants without activity.
B1: tRNA (parent)
chain: GUUCCGUUGGCGUAAUGGUAACGCGUCUCCCUCCUAAGGAGAAGACUGCGGGUUCGAGUCCCGUACGGAACG

Variants of: B1
Assay: yeast fitness relative to wild type (ratio to wild type); higher = fitter; tRNA-Arg(CCU), competitive growth, 37 C, YPD
Procedure, shortened: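 Genotype frequency changes were the basis for Darwinian fitness relative to wild type. The frequencies came from 100-nucleotide paired-end sequencing of gene amplicons from the start population and each end population of pooled yeast strains with tRNA-Arg(CCU) gene variants at the native locus. Competition ran in YPD at 37°C for 24 hours in six replicates, genotypes needed ≥ 100 starting reads, and estimates < 0.5 were set to 0.5.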

| Variant | yeast fitness |
| --- | --- |
| GUUCCGUUGGCGUAAUGGUAACGCGUCUCCCUCCUAUCGAGAAGACUGCGGGUUCGAGUCCCGUACGGAACG [A37U G38C] | 0.557 |
| GUUCCGUUGGCGUAAUGGUAACGCGUCUCCCUCCUAAAGCGAAGACUGCGGGUUCAAGUCCCGUAUGGACCG [G38A A40C G56A C66U A70C] | ≤ 0.5 |
| GUUCCGUUGGCGUAAUGGUAACGCGUCUCCCUCCUAUGGAGAAGACUGCGGGUUCGAGUCUCGUACGGAACG [A37U C61U] | 0.771 |
| GUUCCGUUGGCGUAAUGGUAACGCGUCUCCCUCCUAGGGAGAAGACUGCGGGUCCGAGUCCCGUUCGGAACG [A37G U54C A65U] | ≤ 0.5 |
| GUUCCGUUGGCGUAAUGGUAACGCGUCUCCCUCCUAUCGAGAAGACUGCGGGUUCGAGUCUCGUACGGAACG [A37U G38C C61U] | ≤ 0.5 |
| GUUCCGUUGGCGUAAUGGUAACGCGUCUCCCUCCUAUGGAGAAGACUCCGGGUUCGAGUCCCGUACGGAUCG [A37U G48C A70U] | 0.547 |
| GUUCCGUUGGCGUAAUGGUAACGCGUCUCCCUCCUAAAGAGAGGACUGCGGGUUCGAGUCCCGUACGGAACG [G38A A43G] | 0.607 |
| GUUCCGUUGGCGUAAUGGUAACGCGUCUCCCUCCUAUGGAGAAGACUGCGGGUUCGGGUCCCGUACGGAACG [A37U A57G] | 0.648 |
| GUUCCGUUGGCGUAAUGGUAACGCGUCUCCCUCCUAUGGAGAAGACUGCGGGUUCGCGUCCCGUACGGAACG [A37U A57C] | 0.578 |
| GUUCCGUUGGCGUAAUGGUAACGCGUCUCCCUCCUAUGGAGAAGUCUGCGGGUUCGAGUCCCGUACGUAACG [A37U A45U G68U] | ≤ 0.5 |
| GUUCCGUUGGCGUAAUGGUAACGCGUCUCCCUCCUAUGGAGAAGACUGCGGGUUCGUGUCCCGUCCGAAACG [A37U A57U A65C G68A] | 0.561 |
| GUUCCGUUGGCGUAAUGGUAACGCGUCUCCCUCCUAGGGAGAAGACUGCGGGUACGAGUCCCGUACGGAACG [A37G U54A] | ≤ 0.5 |
| GUUCCGUUGGCGUAAUGGUAACGCGUCUCCCUCCUAGGGAGAAGACUGCGGGUCCGAGUCCCGUACGGAACG [A37G U54C] | 0.674 |
| GUUCCGUUGGCGUAAUGGUAACGCGUCUCCCUCCUAGGGAGAAGACUGCGGGUUCCAGUCCCGUACGGCACG [A37G G56C A69C] | ≤ 0.5 |
| GUUCCGUUGGCGUAAUGGUAACGCGUCUCCCUCCUAUGGAGAAGACUGCGGGUUCCAGUCCCGUACGGAACG [A37U G56C] | 0.528 |
| GUUCCGUUGGCGUAAUGGUAACGCGUCUCCCUCCUAUGGAGAAGACUGCGGGUUCGAGUCCCCUACGGAACG [A37U G63C] | 0.591 |
| GUUCCGUUGGCGUAAUGGUAACGCGUCUCCCUCCUAAAGAGAAGCCUGCGGGUUCGAGUCCCGUACGGAACG [G38A A45C] | 0.818 |
| GUUCCGUUGGCGUAAUGGUAACGCGUCUCCCUCCUAUGGAGAAGACUGCGGAUUCGAGUCCCGUACGGAACG [A37U G52A] | 0.534 |
| GUUCCGUUGGCGUAAUGGUAACGCGUCUCCCUCCUAAAGUGAAGACUGCGGGUUCGAGUCCCGUACGGAACG [G38A A40U] | 0.747 |

| Variant | yeast fitness |
| --- | --- |
| GUUCCGUUGGCGUAAUGGUAACGCGUCUCCCUCCUAUGGAGAAGAAUGCGGGUUCGAGUCCCGUACGGAACG [A37U C46A] | 0.816 |
| GUUCCGUUGGCGUAAUGGUAACGCGUCUCCCUCCUAUGGAGAAGACCGCGGGUUCGAGUCCCGUACGGAACG [A37U U47C] | 0.667 |
| GUUCCGUUGGCGUAAUGGUAACGCGUCUCCCUCCUAUGGAGAAGACAGCGGGUUCGAGUCCCGUACGGAACG [A37U U47A] | 0.796 |
| GUUCCGUUGGCGUAAUGGUAACGCGUCUCCCUCCUAUGGCGAAGACUGCGCGUUCGAGUCCCGUAAGGAACG [A37U A40C G51C C66A] | ≤ 0.5 |
| GUUCCGUUGGCGUAAUGGUAACGCGUCUCCCUCCUAUGGACAAGACUGCGGGUUCGAGUCCCGUACGGAACG [A37U G41C] | 0.68 |
| GUUCCGUUGGCGUAAUGGUAACGCGUCUCCCUCCUAUGGAGAAGACUGCGGGUUCGAGUCCCGUACGCAACG [A37U G68C] | 0.837 |
| GUUCCGUUGGCGUAAUGGUAACGCGUCUCCCUCCUAUGGUGAAGACUGCGGGUUCGAGUCCCGUACGGAACG [A37U A40U] | 0.72 |
| GUUCCGUUGGCGUAAUGGUAACGCGUCUCCCUCCUAUGGCGAAGACUGCGGGUUCGAGUCCCGUACGGAACG [A37U A40C] | 0.776 |
| GUUCCGUUGGCGUAAUGGUAACGCGUCUCCCUCCUAUGGAGAAGACUCCGGGUUCGAGUCCCGUACGGAACG [A37U G48C] | 0.674 |
| GUUCCGUUGGCGUAAUGGUAACGCGUCUCCCUCCUAGGGAGAAGACAGCGGGUUCGAGUACCGUACGGAACG [A37G U47A C60A] | ≤ 0.5 |
| GUUCCGUUGGCGUAAUGGUAACGCGUCUCCCUCCUAUGGAGAAGACUGCGGGUUCGAGUUCGGAACGGUACG [A37U C60U C62G U64A A69U] | ≤ 0.5 |
| GUUCCGUUGGCGUAAUGGUAACGCGUCUCCCUCCUAUGGAGAAGACUGCGGAUCCCGGUCCCGUACGGAACG [A37U G52A U54C G56C A57G] | ≤ 0.5 |
| GUUCCGUUGGCGUAAUGGUAACGCGUCUCCCUCCUAUCGAGAAGACUGCGGGUUCGAGUCCCAUACGGAACG [A37U G38C G63A] | ≤ 0.5 |
| GUUCCGUUGGCGUAAUGGUAACGCGUCUCCCUCCUAUGGAGAAGACUACGGGUUCGAGUCUCGUACGGAACG [A37U G48A C61U] | 0.531 |
| GUUCCGUUGGCGUAAUGGUAACGCGUCUCCCUCCUAGGGAGAAGACGGCGGAUUCGAGUCCCGUACGGAACG [A37G U47G G52A] | ≤ 0.5 |
| GUUCCGUUGGCGUAAUGGUAACGCGUCUCCCUCCUAAAGAGAGGACUGCGGGUUCGAGUCCCGUACGGACCG [G38A A43G A70C] | 0.584 |
| GUUCCGUUGGCGUAAUGGUAACGCGUCUCCCUCCUAUGGAGAAAACUGCGGGUUCGAGUCCCGUAUGGAACG [A37U G44A C66U] | 0.535 |
| GUUCCGUUGGCGUAAUGGUAACGCGUCUCCCUCCUAGGGAGAAGACUGCGGGUUCGAGUCCCGUACCGAACG [A37G G67C] | 0.79 |
| GUUCCGUUGGCGUAAUGGUAACGCGUCUCCCUCCUAUGGAGAAGACUGCGGGUUCGAGUCACGUACCGAACG [A37U C61A G67C] | 0.507 |

Source: the RNAGym collection of RNA variant scans (doi:10.1126/science.aae0568)
